ChEMBL document CHEMBL5247578, “Effective synthesis of benzimidazoles-imidazo[1,2-a]pyrazine conjugates: A comparative study of mono-and bis-benzimidazoles for antitumor activity” (Eur J Med Chem, 2019)
The source made the active and inactive calls. The calls are words filed in the database; no cut-off is given here.

How the values were obtained:
SNB-19 = assay: Growth inhibition against human SNB-19 cells incubated for 48 hrs by sulforhodamine B assay; type: functional
HCT-15 [1] = assay: Antiproliferative activity against human HCT-15 cells assessed as cell growth at 0.00000001 M incubated for 48 hrs by SRB assay relative to control; type: functional; conditions: dose 10 nM, read-out: Activity
Outline: (§1)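 NCI-60 five-dose screen (10^-4 to 10^-8 M). Cells grown in RPMI 1640 with 5% FBS and 2 mM L-glutamine, plated at 5,000-40,000 cells/well and preincubated 24 h. Drug given from DMSO stock, then 48 h at 37 °C, 5% CO2. For adherent lines, cells fixed with cold TCA, SRB-stained and read at 515 nm. Percent growth taken against time-zero and untreated control.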

UO-31 = assay: Antiproliferative activity against human UO-31 cells assessed as cell growth at 0.0000001 M incubated for 48 hrs by SRB assay relative to control; type: functional; conditions: dose 100 nM, read-out: Activity
T47D = assay: Antiproliferative activity against human T47D cells assessed as cell growth at 0.000001 M incubated for 48 hrs by SRB assay relative to control; type: functional; conditions: read-out: Activity
SF-539 = assay: Antiproliferative activity against human SF-539 cells assessed as cell growth at 0.00001 M incubated for 48 hrs by SRB assay relative to control; type: functional; conditions: read-out: Activity
U-251 = assay: Antiproliferative activity against human U-251 cells assessed as cell growth at 0.00000001 M incubated for 48 hrs by SRB assay relative to control; type: functional; conditions: dose 10 nM, read-out: Activity
KM12 [2] = assay: Growth inhibition against human KM12 cells incubated for 48 hrs by sulforhodamine B assay; type: functional
KM12 [3] = assay: Antiproliferative activity against human KM12 cells assessed as cell growth at 0.0001 M incubated for 48 hrs by SRB assay relative to control; type: functional; conditions: read-out: Activity
NCI-H522 = assay: Antiproliferative activity against human NCI-H522 cells assessed as cell growth at 0.00000001 M incubated for 48 hrs by SRB assay relative to control; type: functional; conditions: dose 10 nM, read-out: Activity
OVCAR-3 = assay: Antiproliferative activity against human OVCAR-3 cells assessed as cell growth inhibition by measuring lethal concentration incubated for 48 hrs by sulforhodamine B assay; type: functional; conditions: read-out: LC50 (the source's name)
RXF 393 = assay: Antiproliferative activity against human RXF 393 cells assessed as cell growth at 0.0000001 M incubated for 48 hrs by SRB assay relative to control; type: functional; conditions: dose 100 nM, read-out: Activity
HOP-62 = assay: Antiproliferative activity against human HOP-62 cells assessed as cell growth at 0.0001 M incubated for 48 hrs by SRB assay relative to control; type: functional; conditions: read-out: Activity; outline: as §1
OVCAR-5 = assay: Antiproliferative activity against human OVCAR-5 cells assessed as cell growth at 0.00000001 M incubated for 48 hrs by SRB assay relative to control; type: functional; conditions: dose 10 nM, read-out: Activity
M14 [4] = assay: Antiproliferative activity against human M14 cells assessed as cell growth at 0.00001 M incubated for 48 hrs by SRB assay relative to control; type: functional; conditions: read-out: Activity
Calf thymus DNA = assay: Binding affinity to calf thymus DNA assessed as intercalation by measuring decrease in DNA intensity by circular dichroism spectroscopy; type: nucleic-acid assay; conditions: Bos taurus
SK-MEL-28 = assay: Antiproliferative activity against human SK-MEL-28 cells assessed as cell growth at 0.0001 M incubated for 48 hrs by SRB assay relative to control; type: functional; conditions: read-out: Activity
NCI/ADR-RES = assay: Growth inhibition against human NCI/ADR-RES cells incubated for 48 hrs by sulforhodamine B assay; type: functional
HL-60 [5] = assay: Antiproliferative activity against human HL-60 cells assessed as cell growth at 0.0001 M incubated for 48 hrs by SRB assay relative to control; type: functional; conditions: read-out: Activity; outline: as §1
MDA-MB-231 [6] = assay: Antiproliferative activity against human MDA-MB-231 cells assessed as cell growth at 0.000001 M incubated for 48 hrs by SRB assay relative to control; type: functional; conditions: read-out: Activity
HL-60 [7] = assay: Antiproliferative activity against human HL-60 cells assessed as cell growth at 0.000001 M incubated for 48 hrs by SRB assay relative to control; type: functional; conditions: read-out: Activity; outline: as §1
HCC 2998 = assay: Antiproliferative activity against human HCC 2998 cells assessed as cell growth at 0.00000001 M incubated for 48 hrs by SRB assay relative to control; type: functional; conditions: dose 10 nM, read-out: Activity; outline: as §1
A549 = assay: Antiproliferative activity against human A549 cells assessed as cell growth at 0.000001 M incubated for 48 hrs by SRB assay relative to control; type: functional; conditions: read-out: Activity
Outline: (§2)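 NCI-60 five-dose screen over 10^-4–10^-8 M (10-fold dilutions). Cells grown in RPMI 1640 with 5% FBS and 2 mM L-glutamine, seeded at 5,000–40,000 cells/well and preincubated 24 h. Drug from DMSO stock, 48 h at 37 °C, 5% CO2. Adherent cells TCA-fixed and stained with 0.4% SRB; A515 read. Percent growth = (Ti−Tz)/(C−Tz)×100, or (Ti−Tz)/Tz×100 when Ti<Tz.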

HCT-116 = assay: Antiproliferative activity against human HCT-116 cells assessed as cell growth at 0.0000001 M incubated for 48 hrs by SRB assay relative to control; type: functional; conditions: dose 100 nM, read-out: Activity; outline: as §1
SF-295 = assay: Growth inhibition against human SF-295 cells incubated for 48 hrs by sulforhodamine B assay; type: functional
MDA-MB-231 [8] = assay: Growth inhibition against human MDA-MB-231 cells assessed as total growth inhibitory concentration incubated for 48 hrs by sulforhodamine B assay; type: functional
CCRF-CEM = assay: Antiproliferative activity against human CCRF-CEM cells assessed as cell growth at 0.0000001 M incubated for 48 hrs by SRB assay relative to control; type: functional; conditions: dose 100 nM, read-out: Activity; outline: as §2
M14 [9] = assay: Antiproliferative activity against human M14 cells assessed as cell growth at 0.0001 M incubated for 48 hrs by SRB assay relative to control; type: functional; conditions: read-out: Activity
786-0 = assay: Antiproliferative activity against human 786-0 cells assessed as cell growth at 0.000001 M incubated for 48 hrs by SRB assay relative to control; type: functional; conditions: read-out: Activity; outline: as §2
SW-620 = assay: Antiproliferative activity against human SW620 cells assessed as cell growth at 0.0001 M incubated for 48 hrs by SRB assay relative to control; type: functional; conditions: read-out: Activity
HCT-15 [10] = assay: Antiproliferative activity against human HCT-15 cells assessed as cell growth at 0.0000001 M incubated for 48 hrs by SRB assay relative to control; type: functional; conditions: dose 100 nM, read-out: Activity; outline: as §1
MOLT-4 = assay: Antiproliferative activity against human MOLT-4 cells assessed as cell growth at 0.00000001 M incubated for 48 hrs by SRB assay relative to control; type: functional; conditions: dose 10 nM, read-out: Activity
MCF7 [11] = assay: Antiproliferative activity against human MCF7 cells assessed as cell growth at 0.00000001 M incubated for 48 hrs by SRB assay relative to control; type: functional; conditions: dose 10 nM, read-out: Activity
MCF7 [12] = assay: Antiproliferative activity against human MCF7 cells assessed as cell growth inhibition by measuring lethal concentration incubated for 48 hrs by sulforhodamine B assay; type: functional; conditions: read-out: LC50 (the source's name)
NCI-H460 = assay: Antiproliferative activity against human NCI-H460 cells assessed as cell growth at 0.0001 M incubated for 48 hrs by SRB assay relative to control; type: functional; conditions: read-out: Activity
CAKI-1 = assay: Antiproliferative activity against human CAKI-1 cells assessed as cell growth inhibition by measuring lethal concentration incubated for 48 hrs by sulforhodamine B assay; type: functional; conditions: read-out: LC50 (the source's name)

SMILES: COc1ccc(-c2cn3ccnc3c(-c3ccc4ncn(C5CCCCC5)c4c3)n2)cc1
- GI50 (SNB-19): 836 nM
- growth at 0.01 µM (HCT-15 [1]): 94%
- growth at 0.1 µM (UO-31): 88%
- growth at 1 µM (T47D): 45%
- growth at 10 µM (SF-539): -53%
- growth at 0.01 µM (U-251): 102%
- GI50 (KM12 [2]): 1350 nM
- growth at 100 µM (KM12 [3]): 10%
- growth at 0.01 µM (NCI-H522): 88%
- CC50 (OVCAR-3): > 100000 nM
- growth at 0.1 µM (RXF 393): 104%
- growth at 100 µM (HOP-62): 8%
- growth at 0.01 µM (OVCAR-5): 86%
- growth at 10 µM (M14 [4]): 9%
- Activity (Calf thymus DNA): Active
- growth at 100 µM (SK-MEL-28): 36%
- GI50 (NCI/ADR-RES): 618 nM
- growth at 100 µM (HL-60 [5]): -7%
- growth at 1 µM (MDA-MB-231 [6]): 81%
- growth at 1 µM (HL-60 [7]): 52%
- growth at 0.01 µM (HCC 2998): 97%
- growth at 1 µM (A549): 63%
- growth at 0.1 µM (HCT-116): 91%
- GI50 (SF-295): 361 nM
- TGI (MDA-MB-231 [8]): > 100000 nM
- growth at 0.1 µM (CCRF-CEM): 107%
- growth at 100 µM (M14 [9]): 8%
- growth at 1 µM (786-0): 34%
- growth at 100 µM (SW-620): 19%
- growth at 0.1 µM (HCT-15 [10]): 99%
- growth at 0.01 µM (MOLT-4): 100%
- growth at 0.01 µM (MCF7 [11]): 88%
- CC50 (MCF7 [12]): > 100000 nM
- growth at 100 µM (NCI-H460): 5%
- CC50 (CAKI-1): > 100000 nM

SMILES: c1ccc(Cn2cnc3ccc(-c4nc(-c5ccc6c(c5)ncn6C5CCCCC5)cn5ccnc45)cc32)cc1
- GI50 (SNB-19): 4540 nM
- growth at 0.01 µM (HCT-15 [1]): 92%
- growth at 0.1 µM (UO-31): 86%
- growth at 1 µM (T47D): 61%
- growth at 10 µM (SF-539): -75%
- growth at 0.01 µM (U-251): 98%
- GI50 (KM12 [2]): 2090 nM
- growth at 100 µM (KM12 [3]): -7%
- growth at 0.01 µM (NCI-H522): 93%
- CC50 (OVCAR-3): > 100000 nM
- growth at 0.1 µM (RXF 393): 105%
- growth at 100 µM (HOP-62): 5%
- growth at 0.01 µM (OVCAR-5): 89%
- growth at 10 µM (M14 [4]): -25%
- Activity (Calf thymus DNA): Active
- growth at 100 µM (SK-MEL-28): 13%
- GI50 (NCI/ADR-RES): 1980 nM
- growth at 100 µM (HL-60 [5]): -18%
- growth at 1 µM (MDA-MB-231 [6]): 83%
- growth at 1 µM (HL-60 [7]): 113%
- growth at 0.01 µM (HCC 2998): 94%
- growth at 1 µM (A549): 106%
- growth at 0.1 µM (HCT-116): 93%
- GI50 (SF-295): 1420 nM
- TGI (MDA-MB-231 [8]): 3690 nM
- growth at 0.1 µM (CCRF-CEM): 113%
- growth at 100 µM (M14 [9]): 6%
- growth at 1 µM (786-0): 46%
- growth at 100 µM (SW-620): 7%
- growth at 0.1 µM (HCT-15 [10]): 96%
- growth at 0.01 µM (MOLT-4): 112%
- growth at 0.01 µM (MCF7 [11]): 86%
- CC50 (MCF7 [12]): > 100000 nM
- growth at 100 µM (NCI-H460): -24%
- CC50 (CAKI-1): > 100000 nM
